Results as given in ChEMBL document CHEMBL3232734, “Nitric oxide (NO) releasing poly ADP-ribose polymerase 1 (PARP-1) inhibitors targeted to glutathione S-transferase P1-overexpressing cancer cells” (J Med Chem, 2014).
Blank lines part the entries; values can stand above or below the compound they belong to. Calls of active or inactive are those of the source. The rule behind the calls is not given here.

Key:
[1] = target: T1, Poly [ADP-ribose] polymerase 1 (Homo sapiens, UniProt P09874); test: Inhibition of PARP-1 (unknown origin) assessed as incorporation of biotinylated poly ADP-ribose onto histone proteins by colorimetric analysis
[2] = system: A549; test: Retention time of the compound in human A549 cells treated with 2-(2,4-dinitrophenoxy)-1-(4-(2-fluoro-5-((4-oxo-3,4-dihydrophthalazin-1-yl)methyl)benzoyl)piperazin-1-yl)diazene oxide at 10 uM by LC/MS/MS analysis; type: ADME, cell-based; details: a549, 10 µM
How it was run: (§1)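 A549 cells plated in flasks overnight at 37 °C, then treated with 10 μM compound for varying times. Lysed by scraping in 10 mM HCl/acetonitrile, 5% sulfosalicylic acid added, centrifuged at 12000g for 15 min, filtered. Analyzed on a C18 column, 0.2 mL/min, H2O/acetonitrile/0.1% formic acid gradient, by Q-TOF LC/MS/MS in positive mode; extracted ion chromatograms at [M+H]+.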

[3] = system: A549; test: In vitro antiproliferative activity against human A549 cells assessed as inhibition of cell proliferation after 72 hrs by MTT assay; type: functional, cell-based; details: A549, 72 h
[4] = In vitro antiproliferative activity against human NCI-H1944 cells assessed as inhibition of cell proliferation after 72 hrs by MTT assay; type: functional, cell-based; details: NCI-H1944, 72 h
[5] = Prodrug activation assessed as GSH reactivity in aqueous phosphate buffer at pH 7.4 by UV-Visible spectrophotometer analysis; type: physicochemical
How it was run: (§2)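 UV–vis kinetics at 37 °C in 0.1 M phosphate buffer, pH 7.4, with 50 μM DTPA and 4 mM GSH, with or without 40 nM recombinant GSTP1 or GSTA1. Substrate (typically 10 μM) added after thermal equilibration. Ratios are k with enzyme over k with GSH alone.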

[6] = target: T2, Glutathione S-transferase A1 (Homo sapiens, UniProt P08263); test: Ratio of prodrug activation in presence of GSH and recombinant GSTA1 (unknown origin) to prodrug activation in presence of GSH by UV-Visible spectrophotometry
T2 sequence (P08263 whole entry): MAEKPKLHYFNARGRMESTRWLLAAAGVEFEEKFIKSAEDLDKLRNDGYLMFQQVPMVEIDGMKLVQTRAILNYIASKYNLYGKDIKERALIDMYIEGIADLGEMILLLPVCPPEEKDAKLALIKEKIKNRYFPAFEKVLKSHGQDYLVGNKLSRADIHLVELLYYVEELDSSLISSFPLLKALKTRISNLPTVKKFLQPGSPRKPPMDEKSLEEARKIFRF
How it was run: as §2, with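 “equilibration. Absorbance followed at 302 nm; first-order rate from an exponential fit.” for “equilibration.”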

[7] = target: Glutathione S-transferase P (Homo sapiens, UniProt P09211); test: Ratio of prodrug activation in presence of GSH and recombinant GSTP1 (unknown origin) to prodrug activation in presence of GSH by UV-Visible spectrophotometry
How it was run: as §2, with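 “equilibration. Absorbance followed at 302 nm; first-order rate from an exponential fit.” for “equilibration.”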

[8] = system: NCI-H1703; test: Induction of DNA strand break damage in human NCI-H1703 cells at 5 uM after 24 hrs by comet assay; type: functional, cell-based
[9] = system: Mus musculus; test: Systemic toxicity in NCr nu/nu athymic mouse xenografted with human A549 cells assessed as body weight at 92 umol/kg, iv administered two times a week for 4 weeks (reference value: 25.0 +/-0.78 gms); type: organism-based; details: in vivo, 672 h
[10] = In vitro antiproliferative activity against human H441 cells assessed as inhibition of cell proliferation after 72 hrs by MTT assay; type: functional, cell-based; details: NCI-H441, 72 h
[11] = system: NCI-H1792; test: In vitro antiproliferative activity against human NCI-H1792 cells assessed as inhibition of cell proliferation after 72 hrs by MTT assay; type: functional, cell-based; details: NCI-H1792, 72 h
[12] = In vitro antiproliferative activity against human NCI-H2023 cells assessed as inhibition of cell proliferation after 72 hrs by MTT assay; type: functional, cell-based; details: NCI-H2023, 72 h
[13] = system: Tumour; test: Drug metabolism in tumor of NCr nu/nu athymic mouse xenografted with human A549 cells assessed as metabolite formation at 92 umol/kg, iv administered two times a week for 4 weeks; type: ADME, organism-based, Neoplasm; details: in vivo, 672 h
How it was run: (§3)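 A549 cells (RPMI 1640 + 10% FBS, ≤4 passages) harvested at 70–80% confluence, 5 × 10^6 cells in PBS implanted s.c.; at ~3 mm × 3 mm tumors, mice randomized into groups of 12. Tail-vein injection at 92 μmol/kg in 20 μL DMSO, twice weekly for 4 weeks; saline or DMSO controls. Tumors caliper-measured twice weekly, volume = π/2 × L × W². Tumors resected at end, frozen, extracted for metabolite analysis by LC/MS.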

[14] = system: NCI-H1703; test: Increase in intracellular reactive oxygen/nitrogen species in human NCI-H1703 cells at 10 uM after 60 mins by DCF-DA dye based luminescence spectrometer analysis; type: functional, cell-based
How it was run: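 Cells in six-well plates (6 × 10^5/well) loaded with 5 μM DCF-DA in HBSS, 30 min at 37 °C, 5% CO2, then rinsed. Fresh HBSS with compound (10 μM) or DMSO control added. After 60 min cells scraped into HBSS; DCF fluorescence read at ex 488 / em 530 nm. At least three experiments, each at least in triplicate.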

[15] = In vitro antiproliferative activity against human H23 cells assessed as inhibition of cell proliferation after 72 hrs by MTT assay; type: functional, cell-based; details: NCI-H23, 72 h
[16] = In vitro antiproliferative activity against human NCI-H1568 cells assessed as inhibition of cell proliferation after 72 hrs by MTT assay; type: functional, cell-based; details: NCI-H1568, 72 h
[17] = system: NCI-H1703; test: Increase in intracellular nitric oxide release in human NCI-H1703 cells at 10 uM after 30 mins by DAF-FM dye based luminescence spectrometer analysis; type: functional, cell-based
[18] = system: NCI-H1703; test: In vitro antiproliferative activity against human NCI-H1703 cells assessed as inhibition of cell proliferation after 72 hrs by MTT assay; type: functional, cell-based; details: NCI-H1703, 72 h
[19] = system: A549; test: Retention time of the compound in human A549 cells at 10 uM by LC/MS/MS analysis; type: ADME, cell-based; details: a549, 10 µM
How it was run: as §1

[20] = target: T1, Poly [ADP-ribose] polymerase 1; test: Inhibition of PARP-1 (unknown origin) assessed as incorporation of biotinylated poly ADP-ribose onto histone proteins measured without activation by GSH by colorimetric analysis
How it was run: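 Colorimetric PARP assay kit measuring biotinylated poly(ADP-ribose) incorporation onto histones, run per the manufacturer's protocol. Absorbance read at 450 nm. Inhibitor tested over 0.01 nM–1 μM, prodrug given without GSH activation. At least three experiments, each at least in triplicate.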

[21] = system: A549; test: Anticancer activity against human A549 cells xenografted in NCr nu/nu athymic mouse assessed as reduction of tumor growth at 92 umol/kg, iv administered two times a week for 4 weeks; type: functional, organism-based
How it was run: as §3

[22] = system: NCI-H2122; test: In vitro antiproliferative activity against human NCI-H2122 cells assessed as inhibition of cell proliferation after 72 hrs by MTT assay; type: functional, cell-based; details: NCI-H2122, 72 h
[23] = system: NCI-H1703; test: Induction of apoptosis in human NCI-H1703 cells assessed as cleaved caspase-7 level at 5 to 25 uM by immunoblot analysis; type: functional, cell-based; details: 5 to […] uM
[24] = system: NCI-H2030; test: In vitro antiproliferative activity against human NCI-H2030 cells assessed as inhibition of cell proliferation after 72 hrs by MTT assay; type: functional, cell-based; details: NCI-H2030, 72 h
[25] = In vitro antiproliferative activity against human H460 cells assessed as inhibition of cell proliferation after 72 hrs by MTT assay; type: functional, cell-based; details: NCI-H460, 72 h
[26] = system: NCI-H322M; test: In vitro antiproliferative activity against human NCI-H322M cells assessed as inhibition of cell proliferation after 72 hrs by MTT assay; type: functional, cell-based
[27] = system: Tumour; test: Drug uptake in tumor of NCr nu/nu athymic mouse xenografted with human A549 cells at 92 umol/kg, iv administered two times a week for 4 weeks; type: ADME, organism-based, Neoplasm; details: in vivo, 672 h
How it was run: as §3

[28] = system: NCI-H1693; test: In vitro antiproliferative activity against human NCI-H1693 cells assessed as inhibition of cell proliferation after 72 hrs by MTT assay; type: functional, cell-based; details: NCI-H1693, 72 h
[29] = system: NCI-H1355; test: In vitro antiproliferative activity against human NCI-H1355 cells assessed as inhibition of cell proliferation after 72 hrs by MTT assay; type: functional, cell-based; details: NCI-H1355, 72 h

T1 sequence (P09874 whole entry): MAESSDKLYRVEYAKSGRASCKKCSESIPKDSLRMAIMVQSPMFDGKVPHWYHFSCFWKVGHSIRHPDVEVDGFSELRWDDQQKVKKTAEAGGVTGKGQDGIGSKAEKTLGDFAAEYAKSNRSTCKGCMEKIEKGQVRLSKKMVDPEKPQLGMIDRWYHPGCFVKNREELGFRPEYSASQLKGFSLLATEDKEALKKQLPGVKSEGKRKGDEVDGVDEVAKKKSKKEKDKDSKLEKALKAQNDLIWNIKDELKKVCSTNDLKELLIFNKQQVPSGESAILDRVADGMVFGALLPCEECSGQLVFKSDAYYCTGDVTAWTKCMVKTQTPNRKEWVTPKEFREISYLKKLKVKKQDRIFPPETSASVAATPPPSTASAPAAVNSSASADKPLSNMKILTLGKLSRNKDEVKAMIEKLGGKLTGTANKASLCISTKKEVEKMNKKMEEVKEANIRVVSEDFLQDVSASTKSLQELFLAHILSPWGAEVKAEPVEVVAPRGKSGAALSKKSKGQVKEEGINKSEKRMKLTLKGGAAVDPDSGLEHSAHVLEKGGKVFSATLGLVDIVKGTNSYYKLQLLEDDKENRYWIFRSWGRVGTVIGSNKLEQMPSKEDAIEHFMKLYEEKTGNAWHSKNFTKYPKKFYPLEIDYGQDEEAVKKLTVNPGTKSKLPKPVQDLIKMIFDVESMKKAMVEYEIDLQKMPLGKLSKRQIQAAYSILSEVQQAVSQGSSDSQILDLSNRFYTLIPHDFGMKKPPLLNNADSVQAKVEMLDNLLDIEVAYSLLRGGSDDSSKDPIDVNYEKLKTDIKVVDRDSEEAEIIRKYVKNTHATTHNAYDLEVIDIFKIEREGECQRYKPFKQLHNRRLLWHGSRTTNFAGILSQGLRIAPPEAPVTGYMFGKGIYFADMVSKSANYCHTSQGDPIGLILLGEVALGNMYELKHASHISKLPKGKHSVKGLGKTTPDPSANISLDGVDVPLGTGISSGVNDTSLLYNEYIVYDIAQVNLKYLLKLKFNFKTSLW
Glutathione S-transferase P, sequence (P09211 whole entry): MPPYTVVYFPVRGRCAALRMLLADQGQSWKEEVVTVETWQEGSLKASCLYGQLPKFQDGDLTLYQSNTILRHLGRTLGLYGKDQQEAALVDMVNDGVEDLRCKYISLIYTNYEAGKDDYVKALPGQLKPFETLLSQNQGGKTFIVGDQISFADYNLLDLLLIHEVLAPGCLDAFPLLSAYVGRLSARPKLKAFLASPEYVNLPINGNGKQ

IC50 [1]: 0.0305 µM
Structure (SMILES): O=C(c1cccc(Cc2n[nH]c(=O)c3ccccc23)c1)N1CCNCC1

Retention_time [2]: 11.9 min
IC50 [1]: 0.0069 µM
Structure (SMILES): O=C(c1cc(Cc2n[nH]c(=O)c3ccccc23)ccc1F)N1CCNCC1

Structure (SMILES): O=C(c1cc(Cc2n[nH]c(=O)c3ccccc23)ccc1F)N1CCN(/[N+]([O-])=N/Oc2ccc([N+](=O)[O-])cc2[N+](=O)[O-])CC1
IC50 [3]: 13.5 µM
IC50 [4]: 10.5 µM
t1/2 [5]: 11.6 min
Ratio [6]: 20.4
Ratio [7]: 10.6
Activity [8]: Active
Activity [9]: 27.7 g
IC50 [10]: 4.5 µM
IC50 [11]: 12.7 µM
IC50 [12]: 15 µM
Drug metabolism [13]: metabolite_detected
Activity [14]: Active
IC50 [15]: 8.4 µM
IC50 [16]: 3 µM
Activity [17]: Active
IC50 [18]: 4.3 µM
Retention_time [19]: 18.2 min
IC50 [20]: 0.058 µM
growth inhibition (GI) [21]: Active
IC50 [22]: 7.5 µM
Activity [23]: Active
IC50 [24]: 9.2 µM
IC50 [25]: 16.4 µM
IC50 [26]: 7.9 µM
Drug uptake [27]: Active
IC50 [28]: 5.4 µM

Structure (SMILES): O=C(c1cc(Cc2n[nH]c(=O)c3ccccc23)ccc1F)N1CCN(C(=O)C2CC2)CC1 [OLAPARIB]
Activity [9]: 25.6 g
Activity [23]: inactive

IC50 [3]: 16.8 µM
t1/2 [5]: 11.2 min
IC50 [11]: 14 µM
IC50 [18]: 6.8 µM
IC50 [29]: 11.4 µM
IC50 [20]: 0.123 µM
IC50 [22]: 11.2 µM
IC50 [24]: 13.8 µM
IC50 [26]: 9 µM
IC50 [28]: 5.3 µM
Structure (SMILES): O=C(c1cccc(Cc2n[nH]c(=O)c3ccccc23)c1)N1CCN(/[N+]([O-])=N/Oc2ccc([N+](=O)[O-])cc2[N+](=O)[O-])CC1
IC50 [4]: 14 µM
IC50 [10]: 8.1 µM
IC50 [12]: 19.4 µM
Activity [14]: Active
IC50 [15]: 7.5 µM
IC50 [16]: 6.5 µM
Activity [17]: Active
IC50 [25]: 13.8 µM

Structure (SMILES): N[C@@H](CCC(=O)N[C@@H](CSc1ccc([N+](=O)[O-])cc1[N+](=O)[O-])C(=O)NCC(=O)O)C(=O)O
Retention_time [2]: 13.8 min

Structure (SMILES): CNc1ccc(C(=O)Oc2cc(O/N=[N+](\[O-])N(C)C)c([N+](=O)[O-])cc2[N+](=O)[O-])cc1
t1/2 [5]: 2 min
Ratio [6]: 3.7
Ratio [7]: 5.4
